Data set [1] in a line: Antiproliferative activity against human HaCaT cells assessed as [3H]thymidine incorporation at 5 uM after 24 hrs. Type of data set: cell-based.
Data set [2] has as its system HaCaT. Kind of data set: Inhibition of PGE2 production in human HaCaT cells at 5 uM after 24 hrs by RIA. The data set is classed as functional.
Data set [3] has as its system Radical scavenging activity. The data set can be described thus: Antioxidant activity assessed as DPPH free radical scavenging activity after 30 mins by assay in solution. On the technique in general: DPPH is a stable violet radical that fades when it is reduced.
Data set [4] has as its system Neutrophil. The data set can be described thus: Inhibition of TPA-induced ROS production in human neutrophils by chemiluminescence. The data set is classed as functional, cell-based.
Data set [5] deals with Neutrophil. The data set can be described thus: Inhibition of TPA-induced ROS production in human neutrophils at 5 uM by chemiluminescence. The data set is classed as functional.
Data set [6] deals with HaCaT. The data set can be described thus: Inhibition of PGE2 production in human HaCaT cells after 24 hrs by RIA. The data set is classed as functional, cell-based.
For data set [7], the system named is HaCaT. Kind of data set: Cytotoxicity against human HaCaT cells assessed as plasma membrane integrity damage at 5 uM. Type of data set: cell-based. The method in brief: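 Membrane damage in treated HaCaT keratinocytes was measured as LDH leakage into the culture medium, read as A550nm (mU), with compounds at 5 µM. Results are mean ± SEM; ANOVA followed by Dunnett's t-test.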

In data set [8] the test system is HaCaT. The data set can be described thus: Antiproliferative activity against human HaCaT cells assessed as [3H]thymidine incorporation after 24 hrs. The data set is classed as cell-based. The essentials: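 HaCaT keratinocytes were grown in DMEM with 10% FCS, penicillin and streptomycin at 37 °C and 5% CO₂. Cells were seeded at 4 × 10⁴/well for 24 h, then the medium was replaced and compounds or vehicle (1% EtOH) added for 24 h. Cells were pulsed 6 h with methyl-³H-thymidine (1 µCi/mL), and incorporation was counted by scintillation. %I at 5 µM; IC₅₀ from ≥4 concentrations (n = 6); mean ± SEM.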
On the technique in general: Incorporation of labelled thymidine or its analogues reports DNA synthesis.

As usually defined, the inhibition is how much of the control response was suppressed. Usually IC50 stands for the midpoint of a concentration-inhibition curve. On to `CC1=CCC[C@H]2[C@](C)(Cc3cc(O)ccc3O)[C@@H](C)CC[C@]12C` [AVAROL], for which the inhibition at 24 h, 5 µM in data set [1] was found to be 18.9%. Also, the inhibition at 5 µM with HaCaT [2] was 4.9%; in the data set on Neutrophil [5], 71.7%. The values for the 50% inhibitory concentration (IC50) (in data set [3]; in the data set with Neutrophil [4]) were 18000 nM and 3600 nM, respectively.
Consider `CS(=O)(=O)Nc1ccc([N+](=O)[O-])cc1OC1CCCCC1` [NS-398], for which, in the data set on HaCaT [2], the inhibition at 5 µM was determined as 93.8%. Also, in the data set with HaCaT [6], the midpoint of inhibition, the IC50, lay at 10 nM.
For the molecule `COc1cc2ccc(=O)oc2c(O)c1O` [FRAXETIN], in the data set on Neutrophil [4], 1000 nM corresponded to half-maximal inhibition (IC50). The same molecule had an inhibition at 5 µM with Neutrophil [5] of 76.4%.
`CC1=CCC[C@H]2[C@](C)(CC3=CC(=O)C(NCCc4c[nH]c5ccccc45)=CC3=O)[C@@H](C)CC[C@]12C`: the inhibition at 24 h, 5 µM in data set [1] was found to be 36.7%. The inhibition at 5 µM in the data set with HaCaT [2] is 50.4%; in the data set with Neutrophil [5] it was 26.7%.
As to `CC1=CCC[C@H]2[C@](C)(CC3=CC(=O)C=C(NCCc4c[nH]c5ccccc45)C3=O)[C@@H](C)CC[C@]12C`, the inhibition at 24 h, 5 µM in data set [1] stood at 33.3%. Further, the inhibition at 5 µM was 47.1% in the data set with HaCaT [2] and 25.2% with Neutrophil [5].
Take `O=C1c2c(O)cccc2Cc2cccc(O)c21` [ANTHRALIN]: the Activity in the data set with HaCaT [7] worked out at 59%. Besides, the inhibition at 24 h, 5 µM in data set [1] amounted to 73.8%. This molecule registered an inhibition at 5 µM with Neutrophil [5] of 31.2%. Also, the IC50 in the data set on HaCaT [8] worked out at 2900 nM.
Consider `CNC1=CC(=O)C(C[C@]2(C)[C@@H](C)CC[C@]3(C)C(C)=CCC[C@@H]23)=CC1=O`, for which the inhibition at 24 h, 5 µM in data set [1] was found to be 33.5%. In addition, the inhibition at 5 µM in the data set with HaCaT [2] was 54.8%; in the data set with Neutrophil [5], 37.8%.
